In ChEMBL document CHEMBL1146230, “New analogues of the potent cytotoxic saponin OSW-1” (J Med Chem, 2007) one finds CC50 and TCS50 data, which are given here for eight molecules.

The nature of data set [1]: Cytotoxicity against mouse NIH 3T3 cells after 72 hrs. It is filed as cell-based, NIH3T3. The settings on record: read-out: TCS50. The procedure, abridged:
(§1)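 Cells grown in DMEM with 10% fetal calf serum, 4 mM glutamine, penicillin/streptomycin, 37 °C, 5% CO2. About 1.25×10^5 cells/mL seeded and stabilized 3 h. Compounds added in DMSO as serial (usually 6- and 4-fold) dilutions, top well usually 50 µM, DMSO final ≤0.6%. After 72 h, Calcein AM for 1 h, fluorescence read. Survival taken vs DMSO controls; TCS50 from dose-response curves; mean ± SD of three experiments.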

For another data set, the system named is CCRF-CEM. Kind of data set: Cytotoxicity against CEM cells after 72 hrs. It is filed as functional, Homo sapiens. The method, boiled down:
as §1

A further data set relates to HeLa. Description: Cytotoxicity against HeLa cells after 72 hrs. It is filed as functional, Homo sapiens. The method, boiled down:
as §1

A further data set relates to G-361. Kind of data set: Cytotoxicity against human G361 cells after 72 hrs. It is filed as functional. The procedure, abridged: as §1
For a further data set, the system named is K562. Description: Cytotoxicity against K562 cells after 72 hrs. It is filed as functional, Homo sapiens. The method, boiled down: as §1
A further data set has as its system MCF7. Description: Cytotoxicity against MCF7 cells after 72 hrs. It is filed as functional, Homo sapiens. The method, boiled down:
as §1

A further data set deals with HOS. Kind of data set: Cytotoxicity against HOS cells after 72 hrs. It is filed as functional, Homo sapiens. The method, boiled down:
as §1

A further data set has as its system A549. Kind of data set: Cytotoxicity against A549 cells after 72 hrs. Format: functional, Homo sapiens. The procedure, abridged:
as §1

Data set [2] can be described thus: Cytotoxicity against ARN8 cells after 72 hrs. Format: functional, Homo sapiens. The method, boiled down: as §1

Consider `CC(=O)O[C@H]1[C@H](O[C@H]2C[C@H]3[C@@H]4CC=C5C[C@@H](O)CC[C@]5(C)[C@H]4CC[C@]3(C)[C@@]2(O)[C@H](C)C(=O)CCC(C)C)OC[C@H](O)[C@@H]1O`, for which the CC50 at 72 h in [1] was > 50 µM. The TCS50 in the data set on CCRF-CEM turned out to be 200 nM; with HeLa, 570 nM; with G-361, 2200 nM; in the data set on K562, 430 nM; with MCF7, 1300 nM; with HOS, 4200 nM. Also, the results for the TCS50 (in the data set on A549; in data set [2]) were 4200 nM and 1950 nM, respectively.
Regarding `CCCCCOC[C@@H](C)[C@@]1(O)[C@@H](O[C@@H]2OC[C@H](O)[C@H](O[C@@H]3OC[C@@H](O)[C@H](O)[C@H]3OC(=O)c3ccc(OC)cc3)[C@H]2OC(C)=O)C[C@H]2[C@@H]3CC=C4C[C@@H](O)CC[C@]4(C)[C@H]3CC[C@@]21C`, the CC50 at 72 h in data set [1] is > 50 µM. In addition, the TCS50 in the data set on CCRF-CEM is recorded as <200 nM; with HeLa, 350 nM; in the data set on G-361 it was 1900 nM; in the data set on K562, <400 nM; in the data set on MCF7 it was 860 nM; in the data set with HOS, 1800 nM. In addition, the TCS50 in the data set with A549 was <200 nM; in [2] it was <400 nM.
Turning to `CCCCCC(=O)[C@@H](C)[C@@]1(O)[C@@H](O[C@@H]2OC[C@H](O)[C@H](O[C@@H]3OC[C@@H](O)[C@H](O)[C@H]3OC(=O)c3ccc(OC)cc3)[C@H]2OC(C)=O)C[C@H]2[C@@H]3CC=C4C[C@@H](O)CC[C@]4(C)[C@H]3CC[C@@]21C`, the CC50 at 72 h in data set [1] is > 50 µM. Moreover, the TCS50 in the data set on CCRF-CEM is 0.2 nM; in the data set with HeLa, 8 nM; in the data set on G-361, 1400 nM; in the data set with K562 it was 0.7 nM; in the data set with MCF7, 40 nM; in the data set on HOS, 42 nM. Further, the TCS50 in the data set with A549 is 0.5 nM; in [2], 0.6 nM.
For `COc1ccc(C(=O)O[C@H]2[C@H](O[C@@H]3[C@@H](OC(C)=O)[C@H](O[C@@H](CCC(C)C)[C@@H](C)[C@@]4(O)C(=O)C[C@H]5[C@@H]6CC=C7C[C@@H](O)CC[C@]7(C)[C@H]6CC[C@@]54C)OC[C@@H]3O)OC[C@@H](O)[C@@H]2O)cc1`, the CC50 at 72 h in [1] is > 50 µM. In addition, the TCS50 in the data set on CCRF-CEM is recorded as 280 nM; with HeLa, 1000 nM; in the data set on G-361, 14400 nM; with K562, 430 nM; with MCF7, 3400 nM; in the data set on HOS it was 11700 nM. The TCS50 in the data set on A549 worked out at 480 nM; in data set [2] it was 500 nM.
On to `COc1ccc(C(=O)O[C@H]2[C@H](O[C@@H]3[C@@H](OC(C)=O)[C@H](O[C@H]4C[C@H]5[C@@H]6CC=C7C[C@@H](O)CC[C@]7(C)[C@H]6CC[C@]5(C)[C@@]4(O)[C@H](C)C(=O)CCC(C)C)OC[C@@H]3O)OC[C@@H](O)[C@@H]2O)cc1`, for which, in data set [1], the CC50 at 72 h is > 50 µM. The TCS50 is 0.3 nM in the data set with CCRF-CEM; 8 nM with HeLa; 1000 nM in the data set on G-361; 0.8 nM with K562; 50 nM in the data set on MCF7; 40 nM in the data set on HOS. For the same molecule, the TCS50 in the data set on A549 is on record as 0.5 nM; in data set [2], 4 nM.
Take `COc1cccc2c1C(=O)c1c(O)c3c(c(O)c1C2=O)C[C@@](O)(C(C)=O)C[C@@H]3O[C@H]1C[C@H](N)[C@H](O)[C@H](C)O1` [DAUNORUBICIN]: the TCS50 is recorded as 62 nM in the data set on CCRF-CEM; 670 nM in the data set on HeLa; 670 nM with G-361; 230 nM in the data set with K562; 140 nM in the data set with MCF7; 330 nM with HOS.
Turning to `CCCC(=O)[C@@H](C)[C@@]1(O)[C@@H](O[C@@H]2OC[C@H](O)[C@@H](O[C@@H]3OC[C@@H](O)[C@H](O)[C@H]3OC(=O)c3ccc(OC)cc3)[C@@H]2OC(C)=O)C[C@H]2[C@@H]3CC=C4C[C@@H](O)CC[C@]4(C)[C@H]3CC[C@@]21C`, the CC50 at 72 h in data set [1] is > 50 µM. Moreover, the TCS50 in the data set with CCRF-CEM stood at 0.5 nM; in the data set on HeLa it was 12 nM; with G-361 it was 3100 nM; in the data set on K562, 1.4 nM; in the data set with MCF7 it was 90 nM; in the data set with HOS, 140 nM. Moreover, the TCS50 with A549 amounted to 0.9 nM; in data set [2] it was 3 nM.
For the molecule `COc1ccc(C(=O)O[C@H]2[C@H](O[C@H]3C[C@H]4[C@@H]5CC=C6C[C@@H](O)CC[C@]6(C)[C@H]5CC[C@]4(C)[C@@]3(O)[C@H](C)C(=O)CCC(C)C)OC[C@@H](O)[C@@H]2O)cc1`, the CC50 at 72 h in data set [1] was > 50 µM. Besides, the TCS50 with CCRF-CEM is reported as 1000 nM; with HeLa, 2300 nM; in the data set with G-361, 3500 nM; in the data set on K562 it was 1800 nM; in the data set with MCF7, 3500 nM; in the data set on HOS, 7200 nM. The figures for the TCS50 (in the data set on A549; in data set [2]) were 7200 nM and 1500 nM, respectively.
